Test results from the EternaBench riboswitch data.

Test system: MS2 coat protein
Experiment: apparent Kd, MS2 coat protein; higher = weaker binding; RNA-MaP array; FMN 200 µM where present
Procedure, shortened: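 Designs were transcribed by stalled E. coli RNA polymerase on Illumina sequencing-chip clusters. They were titrated with SNAP-549-labelled MS2 coat protein from 0.7 or 1.5 nM, doubling to 3 µM, without and then with constant ligand. Buffer: 100 mM Tris-HCl pH 7.5, 80 mM KCl, 4 mM MgCl2, BSA, DTT, yeast tRNA, Tween-20. Green signal was normalised to red-channel RNA signal and control-cluster median Fmax. Apparent Kd is the median of filtered per-cluster binding-curve fits.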

[1] = designed as: ON switch for flavin mononucleotide, no ligand
[2] = ligand present: flavin mononucleotide, designed as: ON switch for flavin mononucleotide
[3] = designed as: OFF switch for flavin mononucleotide, no ligand
[4] = ligand present: flavin mononucleotide, designed as: OFF switch for flavin mononucleotide

Sequence	apparent Kd [1]	apparent Kd [2]	apparent Kd [3]	apparent Kd [4]
CCAUGCAUAGCGAUAUGAUCGAGAGAUCAUGUCGCUAAAUUUAGAAGGACAUGAGGAUCACCCAUGUAGGAUAUGGGAGCAUGC	58.4 nM	17.8 nM		
UGUAUUAAUGGAGGAUAUCGAUAUCAAACAUGAGGAUCACCCAUGUUGAGGAUCACCCAUGUCCACGAGAAGGCUGGCGUACGU	16.6 nM	18.1 nM		
UUAUACGUUGAGGAUAUGCGACUUUGUAUAGUUGUAGAAGGCGAUACAUGAGGAUCACCCAUGUUUAUGGGCAU			323 nM	554 nM
CUAUGAAGAAUAGGAUAUUCGAUCAAAAGGAUAGAAGAAGGGUUACAUGAGGAUCACCCAUGUAUGCACAUGAGGAUCCCUUAG			188 nM	196 nM
AAAGUGUCAGGAUAUACAUGAGGAUCACCCAUGUAUCUUUUUGAUCGUAGGGUGCACCGUAGAAGGGACACUCC			27.4 nM	37.1 nM
GGACGUCUCAUUUACAUGAGGAUCACCCAUGUCGAUAGACAUGAGGAUAUGGAUCCGAAUCGGAUCCAGAAGGCAUGGACGUCC	1130 nM	63.4 nM		
AAUAACAGAGGAUAUACUGUUUUAUGUGUUUGUUAUUUUGAACAUGAGGAUCACCCAUGUAGAAGGCUGAAUGA			28.9 nM	29.7 nM
AAAAAACAUGAGGAUCACCCAUGUCAGGAUAUCUGUAUUCAAUCCUCGGAUUGAAUACAGAGAAGGGACAUGGA			42 nM	22.8 nM
GCACGGUUUGUAGGAUAUGCAUAGCAUUGCUAUGCAGAAGGACAUGAGGAUCACCCAUGUAUGUAUUCCAUACAUUUCCCGUGC			5.62 nM	5.63 nM
GCCGAUUAAGUGAGGAUAUACCUAUGGAUACAUAGGUAGAAGGUACAUGAGGAUCACCCAUGUUCCUCAUCGGC			10 nM	12.2 nM
CCCUGAGACCGGUUAAUUGGCUGAUAGGAUAUCCUCGGACAUGAGGAUCACCCAUGUUAACUAUUGGAGAAGGGUCAGCGAAAG	448 nM	216 nM		
UUAGCAACAUGAGGAUCACCCAUGUAGGAUAUCGCUAUUGUAAUCAUGAAACAUGAUUACAAUAGCGAGAAGGACAUAUGCUAG			9.88 nM	10.7 nM
CCUAAGCGAGGAUAUACAUGAGGAUCACCCAUGUCCGCGUUCAUGAGGUUAAGAUCUUGUAGAAGGCGCCAAAA			33 nM	161 nM
GCCGGUUACACAGGAUAUCCCAUGUCGACGGCGACAUGAGGAUCACCCAUGUCCUGGACGGGUUAGGAGAAGGGUGUAAAAUGC	110 nM	51.8 nM		
UCACGGUAUGUAGGAUAUGCAUAGCAUUGCUAUGCAGAAGGACAUGAGGAUCACCCAUGUAUGUAUUCCAUACUAUUCCCGUGU			6.18 nM	6.09 nM
UGACCCUGGAUGAGUGUUUAGACAUGAGGAUCACCCAUGUCUGAGGAUAUGCGGCAUCAAUAACAGCAGAAGGCAGACUUGGGU			133 nM	41.2 nM
UUCGCUAAGGUGUAGCGAGACAUGCAAGAAGGGUGAAGAACAUGAGGAUCACCCAUGUAAUCCUUACAGGAUAUUGAUUGACGA	307 nM	181 nM		
UUGUGUGUAGAGGAUAUCUGCGCGCGCGCGCGCGGAGAAGGCUGUACAUGAGGAUCACCCAUGUUGUGUGUGUG			71.8 nM	29.9 nM
CGUGUCGCAUGAGGAUAUGGUCAGCUUUGCUGACCAGAAGGCAUGUCAAUAGACAUGAGGAUCACCCAUGUAGUUAAGACACGA	592 nM	39.8 nM		
UUAAAUCAUGUAGGAUAUGCAUGGCGAAGCUACGCAGAAGGACAUGAGGAUCACCCAUGUUAUAGCUACCGAGUUCGGUGGCAA			109 nM	224 nM
GUCACUAGAGGAUAUACAAUGGUAUAUGAUCCUAGAGACAAACAUGAGGAUCACCCAUGUAGAAGGCUAGUAUU			155 nM	37.4 nM
UCAUCAACGGGCGGGUCGGUUGGACAUGAGGAUCACCCAUGUAGAAGGACCGGUGGACUCCGCCGGUAGGAUAUACAUUUGGUG			41.6 nM	30.1 nM
GUCAGCUCGUGAGGAUAUACAACACUGCUUCGGCAGUGUAUUAAGAUCACAUGAGGAUCACCCAUGUAGAAGGCUCGAGCUGAU			14.6 nM	271 nM
